Bioassay records from PubChem.
GalR3 antagonist: GalR3 antagonists in HEK293 cells, primary screen, cell-based, fluorescence readout. Galanin receptor type 3 (Homo sapiens), O60755. HEK293 GalR3-CNG cAMP membrane potential fluorescence; galR3 body fused to GalR1 C-terminus. inhibition, % at 3 µM. 360,000 tested, 0.44% active. AID 651719, 2012;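 active = inhibition above the screen-wide average plus 3 SD, cut at about 13% in these data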;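 also: forskolin and galanin both at EC90 stimulate the cells; cAMP rise reported by CNG channel membrane potential dye signal; 0% = forskolin plus galanin with DMSO and 100% = forskolin alone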
CHO parental Ca: ATP-evoked calcium signal inhibitors, parental CHO, primary screen, counter-screen for OX1R antagonist project, cell-based, fluorescence, Fluo-8 calcium dye | parental CHO-K1, ATP-induced calcium, Fluo-8 fluorescence | inhibition, % at 5.6 µM | 330,000 tested, 0.63% active | AID 463079, 2010;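 active = inhibition above that plate's mean sample inhibition plus 3 SD, cut at about 26% in these data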;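 also: 0% = ATP-challenged DMSO wells and 100% = DMSO wells without ATP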
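Measured by: calcium-sensitive Fluo-8 fluorescence / Test system: CHO parental line / Controls: ATP-challenged DMSO wells low, unchallenged DMSO wells high / Measure: % inhibition / Compound: single nominal dose of 5.6 µM per compound / Replicates: single well per compound, no replicates / Reagent: ATP as calcium-mobilizing challenge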
TAAR1 agonist: human TAAR1 agonists, primary screen, Fluo-8 calcium fluorescence, CHO RD-HGA16 cells; AID 624467, 2012; Trace amine-associated receptor 1 (Homo sapiens), Q96RJ0; vehicle wells 0%, saturating PEA agonist 100%; activation, % at 3 µM; 360,000 tested, 0.99% active;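 active = activation above the mean activation of all test compounds in the run plus 3 SD, cut at about 38% in these data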
Target sequence (Q96RJ0 whole entry, looked up): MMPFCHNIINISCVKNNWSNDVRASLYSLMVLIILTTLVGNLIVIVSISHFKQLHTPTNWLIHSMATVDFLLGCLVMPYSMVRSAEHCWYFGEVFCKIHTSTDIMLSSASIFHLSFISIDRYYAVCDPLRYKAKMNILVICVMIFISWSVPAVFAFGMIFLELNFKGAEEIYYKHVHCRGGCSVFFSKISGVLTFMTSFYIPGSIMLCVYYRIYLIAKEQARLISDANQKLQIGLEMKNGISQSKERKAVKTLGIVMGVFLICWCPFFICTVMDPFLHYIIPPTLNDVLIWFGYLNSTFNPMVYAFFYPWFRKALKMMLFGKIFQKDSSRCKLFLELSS
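System: CHO RD-HGA16 cells carrying human TAAR1 plus Gα16; Incubation: 17-24 h seeding, 75 min 37 °C dye, 30 min RT; Measured by: Fluo-8 fluorescence, 5 s baseline then 140 s kinetic read; Control set: DMSO and PEA EC100; Replication: single well for each compound.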
OX1R antag-1: antagonists of human orexin 1 receptor (OX1R); Orexin/Hypocretin receptor type 1 (Homo sapiens), O43613; OX1R-expressing cells, FRET antagonist read-out; inhibition, % at 6.6 µM; 330,000 tested, 1.8% active; in the data active = inhibition mostly above about 38%, no sharp cut-off; inactive = mostly below about 40%;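 also: 0% = agonist challenge alone and 100% = reference antagonist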
Target sequence (O43613 whole entry, looked up): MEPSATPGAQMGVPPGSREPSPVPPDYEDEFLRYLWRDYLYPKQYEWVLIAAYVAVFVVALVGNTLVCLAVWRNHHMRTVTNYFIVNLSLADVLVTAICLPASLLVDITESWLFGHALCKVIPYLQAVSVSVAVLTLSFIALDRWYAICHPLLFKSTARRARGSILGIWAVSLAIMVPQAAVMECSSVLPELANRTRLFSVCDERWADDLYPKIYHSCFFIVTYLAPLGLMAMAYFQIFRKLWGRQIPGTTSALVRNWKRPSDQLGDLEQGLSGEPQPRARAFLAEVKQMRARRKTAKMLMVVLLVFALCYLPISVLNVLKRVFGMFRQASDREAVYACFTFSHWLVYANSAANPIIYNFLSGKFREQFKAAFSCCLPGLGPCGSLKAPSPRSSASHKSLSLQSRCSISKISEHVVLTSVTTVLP
TAAR1 antagonist: human TAAR1 antagonists, primary screen, Fluo-8 calcium fluorescence, CHO RD-HGA16 cells | Trace amine-associated receptor 1 (Homo sapiens), Q96RJ0 | antagonist | inhibition, % at 3 µM | 360,000 tested, 1.5% active | AID 624466, 2012;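 active = inhibition above a per-plate cutoff, the mean inhibition of test compounds on that plate plus 3 SD, cut at about 49% in these data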;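 also: 0% = DMSO plus EC80 beta-PEA response and 100% = DMSO alone without agonist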
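Assay system: CHO-derived RD-HGA16 cells stably expressing human TAAR1 plus Gα16. Timing: 140 s kinetic read after compound, 140 s after agonist. Technique: kinetic Fluo-8 calcium fluorescence measurement. Measure: % inhibition of agonist calcium response.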
OX1R antag-2: OX1R (HCRTR1) antagonists, primary screen, fluorescence, CHO/OX1R cells, Fluo-8 calcium, orexin A; Orexin/Hypocretin receptor type 1 (Homo sapiens), O43613; Fluo-8 calcium fluorescence; inhibition, % at 5 µM; AID 434989, 2010; 330,000 tested, 0.43% active;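 active = inhibition above its plate's threshold, mean inhibition of all tested compounds on the plate plus 3 SD, cut at about 37% in these data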;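 also: 0% = orexin A challenge wells and 100% = SB-334867-A antagonist wells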
TAAR1 ag conf: human TAAR1 agonists, retest of hits, confirmation, Fluo-8 calcium fluorescence, CHO RD-HGA16 cells; shares compounds with TAAR1 agonist; scaled: DMSO 0%, maximal phenethylamine 100%; activation, % at 3 µM; 2,400 tested, 82% active; AID 651783, 2012;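 active = activation above a cutoff set at the run's mean compound activation plus 3 SD, cut at about 39% in these data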
Ga16 nonsel ag: nonselective calcium mobilization agonists, CHO-Ga16 cells, counter-screen for hTAAR1 agonist project, cell-based, fluorescence, CHO-Ga16 parental line; activation, % at 3 µM; Fluo-8 calcium fluorescence; normalized to maximal ATP response, DMSO zero; 2,400 tested, 50% active; shares compounds with TAAR1 agonist;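 active = activation above the run cutoff, the mean activation over all tested wells plus 3 SD, cut at about 12% in these data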;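 also: 0% = DMSO wells and 100% = maximal ATP response on the peak over basal ratio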
TAAR1 desens: TAAR1 desensitization by agonist hits, confirmation, counter-screen for TAAR1 agonist project, cell-based, fluorescence, tachyphylaxis | shares compounds with TAAR1 agonist | CHO RD-HGA16 hTAAR1, Fluo-8 calcium, beta-PEA response inhibition | 2,400 tested, 46% active | inhibition, % at 3 µM;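 active = inhibition above the run cutoff, the mean inhibition of all test compounds plus 3 SD, cut at about 49% in these data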;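 also: beta-PEA stimulus applied at its EC80; loss of beta-PEA calcium signal after compound pretreatment read as receptor desensitization; 0% = DMSO with beta-PEA at EC80 and 100% = DMSO alone without agonist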
Ga16 antag count: inhibition of ATP-evoked calcium response in CHO-Ga16 cells, counter-screen for TAAR1 agonist project, cell-based, fluorescence. shares compounds with TAAR1 agonist. CHO-Ga16 ATP-induced calcium, Fluo-8 fluorescence. inhibition, % at 3 µM. 2,400 tested, 39% active;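 active = inhibition above the plate's mean compound inhibition plus 3 SD, computed per plate, cut at about 22% in these data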;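 also: 0% = EC80 ATP with DMSO and 100% = DMSO wells without ATP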
The depositor's hits bear a star; x = not tested or not shown. A selection: hits, their analogues and other compounds. The true share with any hit is near 4.3%.

SMILES | GalR3 antagonist | CHO parental Ca | TAAR1 agonist | OX1R antag-1 | TAAR1 antagonist | OX1R antag-2 | TAAR1 ag conf | Ga16 nonsel ag | TAAR1 desens | Ga16 antag count
CCOC(=O)C1=C(CN2CCN(C(=O)c3ccco3)CC2)NC(=O)NC1c1ccc(F)cc1 (configuration not stated) | -8.7 | -20.5 | 0.2 | 17.7 | 3.4 | -13.4 | x | x | x | x
COC(=O)Nc1ccc(S(=O)(=O)N2CCCC(C(=O)NCC3CCCO3)C2)cc1 (configuration not stated) | 0.3 | 5.0 | -0.2 | 0.2 | -1.2 | -12.1 | x | x | x | x
Cc1ccc(S(=O)(=O)N(C)C)cc1NC(=O)c1cc(-c2ccco2)nc2ccccc12 | x | -24.8 | x | 34.3 | x | -11.0 | x | x | x | x
CCOC(=O)c1c(NC(=O)CCNCc2ccco2)sc2c1CCC2 | x | -23.0 | x | 11.6 | x | -26.1 | x | x | x | x
CCOc1ccc(S(=O)(=O)Nc2cccc(C(=O)N3CC(C)OC(C)C3)c2)cc1 (configuration not stated) | -2.7 | -14.4 | 2.6 | 4.3 | -17.6 | -15.1 | x | x | x | x
CCc1c(Cc2cccc(F)c2)ncn1CCc1ccccc1OC | -7.2 | x | 39.6* | x | -17.8 | x | 50.4* | 4.5 | 14.8 | 12.8
CCN1C(=O)/C(=C/c2ccc(OCc3ccc(C(=O)O)cc3)c(Cl)c2)NC1=S | -8.8 | 2.5 | 100.1* | -10.5 | 95.7* | -9.5 | 32.5 | 35.8* | 76.2* | 67.6*
COc1cc(CN2CCCC(C(=O)c3ccc(C(C)(C)C)cc3)C2)cc(OC)c1O (configuration not stated) | 0.0 | -15.0 | 53.9* | 7.0 | -8.2 | -24.3 | 18.3 | 9.1 | -1.9 | 10.3
CC(=O)NC12CC3CC(C1)CC(C(=O)N(C)CC(=O)Nc1cccc(F)c1)(C3)C2 | -2.1 | -2.4 | 10.9 | 3.3 | -14.3 | -2.0 | x | x | x | x
S=C(SSC(=S)N1CCOCC1)N1CCOCC1 | -9.9 | x | 55.9* | x | -4.0 | x | 54.2* | 22.5* | 10.7 | 9.6
Cc1ccc(C(=O)/C=C2\NCCNC2=O)cc1 | -4.2 | -9.1 | 2.6 | 69.4 | -24.6 | -16.5 | x | x | x | x
Nc1ccc(S(=O)(=O)N2CCc3ccccc32)cc1 | -9.6 | -1.2 | -0.4 | 15.9 | 8.7 | -4.0 | x | x | x | x
CC1(c2ccc([N+](=O)[O-])cc2)NC(=O)N(CC(=O)c2ccc3c(c2)OCO3)C1=O (configuration not stated) | -4.8 | 19.8 | 90.1* | -0.7 | 47.2 | -20.0 | 117.3* | 70.5* | 75.9* | 36.7*
Cc1c(C(=O)Nc2ccc(S(=O)(=O)N(C)C3CCN(C)CC3)cc2)oc2ccccc12 | -2.1 | -17.4 | 19.0 | 4.7 | 7.3 | -6.8 | x | x | x | x
COc1ccc(-c2cc(NC(C)=O)c3ncc(-c4ccccc4)n3c2)cc1OC | 0.4 | x | 5.9 | x | 16.9 | x | x | x | x | x
COc1ccc(OC2C(=O)N(Cc3ccc(F)cc3)C2c2ccc(OC)c(OC)c2)cc1 (configuration not stated) | -1.4 | -23.6 | 5.0 | 9.0 | 27.7 | -11.5 | x | x | x | x
COc1ccccc1Cn1c(C)c(C(=O)NCc2ccc(C#N)cc2)sc1=O | 0.6 | x | 133.6* | x | 94.3* | x | 106.0* | 69.1* | 78.3* | 44.9*
CN(Cc1ccccc1)C(=O)[C@@H]1CCCN1C(=O)[C@@H]1CCCN1C(=O)c1ccc(Cl)cc1 | -6.6 | x | 3.2 | x | 0.8 | x | x | x | x | x
CCOC(=O)C1CCCN(C(=S)Nc2ccc(C)cc2C)C1 (configuration not stated) | -5.2 | -4.0 | 69.0* | 9.6 | 60.3* | 6.8 | 34.0 | -0.6 | 31.2 | 8.8
Cc1cc(C)n(C(CC(=O)N2CCc3ccccc3C2)C(=O)O)n1 (configuration not stated) | 5.0 | -0.7 | 102.4* | 4.0 | 90.0* | 1.8 | 107.1* | 3.9 | 93.7* | 4.4
O=C(Nc1ccc(-c2ccccc2)cc1)c1ccc2c(c1)S(=O)(=O)c1ccccc1C2=O | -4.8 | -3.0 | 9.3 | 14.4 | 14.8 | -12.4 | x | x | x | x
O=C(C1CCCN(S(=O)(=O)c2cccc3nsnc23)C1)N1CCc2ccccc2C1 (configuration not stated) | 0.6 | -18.7 | 46.7* | 61.4 | 2.6 | -33.9 | 54.1* | 9.7 | 42.7 | 22.7*
Cc1nc(C(N)=O)c(N)n1CCc1ccccc1 | -0.1 | 0.2 | 97.9* | -4.2 | 72.3* | 5.9 | 70.0* | 0.8 | 47.5 | 4.7
Cc1c(C(=O)OCC(=O)N2CCN(c3ccccc3)CC2)oc2ccccc12 | -1.6 | -20.2 | 7.8 | 9.3 | 16.6 | -8.8 | x | x | x | x
Cc1ccc(NC2=NCC(=O)N2CCc2ccccc2)cc1C | -2.6 | -8.7 | 47.3* | 11.6 | -2.7 | -14.7 | 58.9* | 6.9 | 25.9 | 9.8
SMILES | GalR3 antagonist | CHO parental Ca | TAAR1 agonist | OX1R antag-1 | TAAR1 antagonist | OX1R antag-2 | TAAR1 ag conf | Ga16 nonsel ag | TAAR1 desens | Ga16 antag count
CN(C(=O)COC(=O)CNC(=O)c1cccs1)c1c(N)n(Cc2ccccc2)c(=O)[nH]c1=O | -8.6 | 5.5 | 23.7 | -1.1 | 17.0 | -16.0 | x | x | x | x
C=CCn1c(SCC(=O)NCCc2ccccc2)nnc1C(C)NC(=O)c1cccs1 (configuration not stated) | 0.1 | -9.7 | 49.1* | 12.6 | -9.2 | -14.0 | 65.7* | 0.8 | 16.3 | 10.7
CCCN(Cc1ccccc1)C(=S)NC(=O)c1ccccc1[N+](=O)[O-] | 3.9 | -4.2 | -1.8 | 18.5 | -2.5 | -15.6 | x | x | x | x
COC(=O)C1(C(=O)OC)Cc2ccccc2N(S(=O)(=O)c2ccc(C)cc2)C1CC(C)=O (configuration not stated) | -6.6 | x | 0.1 | x | -10.0 | x | x | x | x | x
CC(NCC(O)COCCC12CC3CC(CC(C3)C1)C2)c1ccccc1 (configuration not stated) | -4.4 | 13.5 | 83.6* | 1.9 | 87.2* | -6.1 | 69.7* | 41.5* | 76.7* | 64.4*
Clc1ccc(OCCNCCc2ccccc2)cc1 | -2.0 | -18.6 | 80.5* | -9.8 | 11.4 | 5.6 | 91.8* | 10.5 | 75.3* | 16.6
CCOc1ccc(-c2c(C(=O)N/N=C/c3ccc(C)cc3)nnn2-c2nonc2N)cc1 | 0.1 | -22.2 | 122.1* | 15.2 | 34.3 | -45.6 | 118.4* | 72.7* | 76.1* | 47.6*
